Key:
BV-2 [1] = assay: Antineuroinflammatory activity in mouse BV2 cells assessed as inhibition of LPS-induced nitric oxide production measured after 24 hrs by Griess assay; type: functional, cell-based; conditions: BV-2, 24 h
Outline: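 BV-2 microglia; minocycline served as the positive control, and IC50 values were reported.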

BV-2 [2] = assay: Cytotoxicity against mouse BV2 cells assessed as reduction in cell viability at 1 to 100 uM after 24 hrs by MTT assay; type: cell-based; conditions: bv-2, 24 h
Outline: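 BV-2 viability was read by MTT at 1, 10, 30 and 100 μM in parallel with the NO-release test, to exclude NO drops caused by lost viability.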

| IC50 (BV-2 [1]) | SMILES | Activity (BV-2 [2]) |
| --- | --- | --- |
| 15.3 µM | COc1cc(/C=C/C(=O)O[C@H]2CC(=O)[C@]3(C)[C@H]4CC[C@]5(C)C(=CC[C@@]6(C(=O)O)CCC(C)(C)C[C@H]65)[C@]4(C)CC[C@H]3C2(C)C)ccc1O | Non-Toxic |
| 2.7 µM | CC1(COC(=O)/C=C/c2ccc(O)cc2)CC[C@]2(C(=O)O)CC=C3[C@]4(C)CC[C@H]5C(C)(C)C(=O)C=C[C@]5(C)[C@H]4CC[C@@]3(C)[C@@H]2C1 (stereo not given in full) | Non-Toxic |
| > 50 µM | CC1(C)CC[C@]2(C(=O)O)CC=C3[C@]4(C)CC[C@H]5C(C)(C)[C@@H](O)CC(=O)[C@]5(C)[C@H]4CC[C@@]3(C)[C@@H]2C1 | Non-Toxic |
| > 50 µM | CC(=O)O[C@H]1C[C@H](O)[C@]2(C)[C@H]3CC[C@]4(C)C(=CC[C@@]5(C(=O)O)CCC(C)(C)C[C@H]54)[C@]3(C)CC[C@H]2C1(C)C | Non-Toxic |
| 13.8 µM | O=c1ccc2cc3c(cc2o1)O[C@H](c1ccc(O)c(O)c1)[C@@H](CO)O3 | Non-Toxic |
| 14 µM | CC1(C)CC[C@]2(C(=O)O)CC=C3[C@]4(C)CC[C@H]5C(C)(C)[C@@H](OC(=O)/C=C/c6ccc(O)cc6)CC(=O)[C@]5(C)[C@H]4CC[C@@]3(C)[C@@H]2C1 | Non-Toxic |
| > 50 µM | CC1(C)CC[C@]2(C(=O)O)CC=C3[C@]4(C)CC[C@H]5C(C)(C)C(=O)CC[C@]5(C)[C@H]4CC[C@@]3(C)[C@@H]2C1 | Non-Toxic |
| 5.8 µM | O=c1ccc2cc3c(cc2o1)O[C@H](CO)[C@@H](c1ccc(O)c(O)c1)O3 | Non-Toxic |
| 7.2 µM | O=c1ccc2cc3c(cc2o1)O[C@@H](c1ccc(O)c(O)c1)[C@H](CO)O3 | Non-Toxic |
| 46.5 µM | CC1(C)CC[C@]2(C(=O)O)CC=C3[C@]4(C)CC[C@H]5C(C)(C)[C@@H](OC(=O)/C=C/c6ccc(O)cc6)C[C@H](O)[C@]5(C)[C@H]4CC[C@@]3(C)[C@@H]2C1 | Non-Toxic |
| 4.2 µM | COc1c2c(cc3ccc(=O)oc13)O[C@@H](c1ccc(O)c(O)c1)[C@H](CO)O2 | Non-Toxic |
| > 50 µM | O=c1ccc2cc3c(cc2o1)O[C@@H](CO)[C@H](c1ccc(O)c(O)c1)O3 | Non-Toxic |
| 11.8 µM | COc1c2c(cc3ccc(=O)oc13)O[C@H](c1ccc(O)c(O)c1)[C@@H](CO)O2 | Non-Toxic |
| 1.7 µM | CC1(COC(=O)/C=C\c2ccc(O)cc2)CC[C@]2(C(=O)O)CC=C3[C@]4(C)CC[C@H]5C(C)(C)C(=O)C=C[C@]5(C)[C@H]4CC[C@@]3(C)[C@@H]2C1 (stereo not given in full) | Non-Toxic |
| > 50 µM | CC(=O)O[C@H]1CC(=O)[C@]2(C)[C@H]3CC[C@]4(C)C(=CC[C@@]5(C(=O)O)CCC(C)(C)C[C@H]54)[C@]3(C)CC[C@H]2C1(C)C | Non-Toxic |
| > 50 µM | CC(=O)O[C@H]1CC[C@]2(C)[C@H]3CC[C@]4(C)C(=CC[C@@]5(C(=O)O)CCC(C)(C)C[C@H]54)[C@]3(C)CC[C@H]2C1(C)C [ACETYL ALEURITOLIC ACID] | Non-Toxic |
| > 50 µM | CC1(C)CC[C@]2(C(=O)O)CC=C3[C@]4(C)CC[C@H]5C(C)(C)[C@@H](O)CC[C@]5(C)[C@H]4CC[C@@]3(C)[C@@H]2C1 [ALEURITOLIC ACID] | Non-Toxic |
| 4.9 µM | CN(C)c1ccc(O)c2c1C[C@H]1C[C@H]3[C@H](N(C)C)C(O)=C(C(N)=O)C(=O)[C@@]3(O)C(O)=C1C2=O [MINOCYCLINE] |  |
